Assay results as given in ChEMBL document CHEMBL2010670, “Discovery of a clinical stage multi-kinase inhibitor sodium (E)-2-{2-methoxy-5-[(2',4',6'-trimethoxystyrylsulfonyl)methyl]phenylamino}acetate (ON 01910.Na): synthesis, structure-activity relationship, and biological activity” (J Med Chem, 2011).

Tests used:
[1] = Cytotoxicity against human MES-SA cells assessed as cell viability after 96 hrs by trypan blue exclusion; assay type: functional, cell-based
Outline: (§1)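 Cells grown in DMEM or RPMI with 10% FBS and penicillin-streptomycin, seeded at 1.0 × 10⁵ cells/mL/well in 6-well dishes. Compound added at a range of concentrations 24 h after seeding. Viable cells counted by trypan blue exclusion from duplicate wells after 96 h of exposure; dose-response end point.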

[2] = Cytotoxicity against multidrug-resistant human MES-SA/Dx5 cells assessed as cell viability after 96 hrs by trypan blue exclusion; assay type: functional, cell-based; settings: MES-SA/Dx5, 96 h
Outline: (§2)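 Cells grown in DMEM or RPMI with 10% FBS and 1 unit/mL penicillin-streptomycin, seeded at 1.0 × 10⁵ cells/mL/well in 6-well dishes; compound added 24 h later at various concentrations. After 96 h of treatment, viable cells counted by trypan blue exclusion in duplicate wells; dose-response end point.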

DU-145 = experiment: Cytotoxicity against human DU145 cells after 96 hrs by trypan blue exclusion assay; assay type: functional, cell-based; settings: Homo sapiens, DU-145, 96 h; outline: as §1
K562 = experiment: Cytotoxicity against human K562 cells after 96 hrs by trypan blue exclusion assay; assay type: functional, cell-based; settings: Homo sapiens, K562, 96 h; outline: as §1
HCT-116 = experiment: Cytotoxicity against human HCT116 cells after 96 hrs by trypan blue exclusion assay; assay type: functional, cell-based; settings: HCT-116, 96 h; outline: as §1
NCI-H417 = experiment: Cytotoxicity against human NCI-N417 cells after 96 hrs by trypan blue exclusion assay; assay type: functional, cell-based; settings: NCI-H417, 96 h; outline: as §1
NCI-H187 = experiment: Cytotoxicity against human NCI-H187 cells after 96 hrs by trypan blue exclusion assay; assay type: functional, cell-based; settings: NCI-H187, 96 h; outline: as §1
COLO 205 = experiment: Cytotoxicity against human COLO205 cells after 96 hrs by trypan blue exclusion assay; assay type: functional, cell-based; settings: COLO 205, 96 h; outline: as §1
SK-BR-3 = experiment: Cytotoxicity against human SKBR3 cells after 96 hrs by trypan blue exclusion assay; assay type: functional, cell-based; settings: SK-BR-3, 96 h; outline: as §2
OVCAR-3 = experiment: Cytotoxicity against human OVCAR3 cells after 96 hrs by trypan blue exclusion assay; assay type: functional, cell-based; settings: OVCAR-3, 96 h; outline: as §1
NCI-H1975 = experiment: Cytotoxicity against human NCI-H1975 cells after 96 hrs by trypan blue exclusion assay; assay type: functional, cell-based; settings: NCI-H1975, 96 h; outline: as §1
Raji = experiment: Cytotoxicity against human Raji cells after 96 hrs by trypan blue exclusion assay; assay type: functional, cell-based; outline: as §2
[3] = Cytotoxicity against human […] cells after 96 hrs by trypan blue exclusion assay; assay type: functional, cell-based; outline: as §2
SW480 = experiment: Cytotoxicity against human SW480 cells after 96 hrs by trypan blue exclusion assay; assay type: functional, cell-based; settings: SW480, 96 h; outline: as §2
HCT-15 = experiment: Cytotoxicity against human HCT15 cells after 96 hrs by trypan blue exclusion assay; assay type: functional, cell-based; settings: HCT-15, 96 h; outline: as §1
[4] = Cytotoxicity against human Z138C cells after 96 hrs by trypan blue exclusion assay; assay type: functional, cell-based; outline: as §2
Daudi = experiment: Cytotoxicity against human Daudi cells after 96 hrs by trypan blue exclusion assay; assay type: functional, cell-based; outline: as §1
AGS = experiment: Cytotoxicity against human AGS cells after 96 hrs by trypan blue exclusion assay; assay type: functional, cell-based; outline: as §1
[5] = Cytotoxicity against multidrug-resistant human 2008/17/4 cells assessed as cell viability after 96 hrs by trypan blue exclusion; assay type: functional, cell-based; outline: as §2
MOLT-4 = experiment: Cytotoxicity against human MOLT4 cells after 96 hrs by trypan blue exclusion assay; assay type: functional, cell-based; settings: MOLT-4, 96 h; outline: as §1
PC-3 = experiment: Cytotoxicity against human PC3 cells after 96 hrs by trypan blue exclusion assay; assay type: functional, cell-based; settings: PC-3, 96 h; outline: as §1
U-266 = experiment: Cytotoxicity against human U266 cells after 96 hrs by trypan blue exclusion assay; assay type: functional, cell-based; settings: U-266, 96 h; outline: as §2
LP-1 = experiment: Cytotoxicity against human LP-1 cells after 96 hrs by trypan blue exclusion assay; assay type: functional, cell-based; settings: LP-1, 96 h; outline: as §1
BT-474 = experiment: Cytotoxicity against human BT474 cells after 96 hrs by trypan blue exclusion assay; assay type: functional, cell-based; settings: BT-474, 96 h; outline: as §1
DLD-1 = experiment: Cytotoxicity against human DLD1 cells after 96 hrs by trypan blue exclusion assay; assay type: functional, cell-based; settings: DLD-1, 96 h; outline: as §1
[6] = Cytotoxicity against human U87 cells after 96 hrs by trypan blue exclusion assay; assay type: functional, cell-based, U-87MG ATCC; settings: U-87 MG; outline: as §2
CCRF-CEM = experiment: Cytotoxicity against human CEM cells assessed as cell viability after 96 hrs by trypan blue exclusion; assay type: functional, cell-based; outline: as §1
MCF7 = experiment: Cytotoxicity against human MCF7 cells after 96 hrs by trypan blue exclusion assay; assay type: functional, cell-based; settings: MCF7, 96 h; outline: as §1
T47D = experiment: Cytotoxicity against human T47D cells after 96 hrs by trypan blue exclusion assay; assay type: functional, cell-based; outline: as §2
[7] = Cytotoxicity against human GRANTA-519 cells after 96 hrs by trypan blue exclusion assay; assay type: functional, cell-based; settings: Granta-519, 96 h; outline: as §1
[8] = Cytotoxicity against human COLO320 cells after 96 hrs by trypan blue exclusion assay; assay type: functional, cell-based; settings: COLO 320, 96 h; outline: as §1
[9] = Cytotoxicity against human RF1 cells after 96 hrs by trypan blue exclusion assay; assay type: functional, cell-based; settings: RF1, 96 h; outline: as §2
NCI-H157 = experiment: Cytotoxicity against human NCI-H157 cells after 96 hrs by trypan blue exclusion assay; assay type: functional, cell-based; settings: NCI-H157, 96 h; outline: as §1
2008 = experiment: Cytotoxicity against human 2008 cells assessed as cell viability after 96 hrs by trypan blue exclusion; assay type: functional, cell-based; settings: Homo sapiens, 2008, 96 h; outline: as §1
[10] = Cytotoxicity against human RF48 cells after 96 hrs by trypan blue exclusion assay; assay type: functional, cell-based; settings: RF48, 96 h; outline: as §2
CEM/C2 = experiment: Cytotoxicity against multidrug-resistant human CEM/C2 cells assessed as cell viability after 96 hrs by trypan blue exclusion; assay type: functional, cell-based; settings: CEM/C2, 96 h; outline: as §2
OPM-2 = experiment: Cytotoxicity against human OPM2 cells after 96 hrs by trypan blue exclusion assay; assay type: functional, cell-based; settings: OPM-2, 96 h; outline: as §1
MIA PaCa-2 = experiment: Cytotoxicity against human MIAPaCa2 cells after 96 hrs by trypan blue exclusion assay; assay type: functional, cell-based; settings: MIA PaCa-2, 96 h; outline: as §1
BT-20 = experiment: Cytotoxicity against human BT20 cells after 96 hrs by trypan blue exclusion assay; assay type: functional, cell-based; settings: BT-20, 96 h; outline: as §1
[11] = Cytotoxicity against human NAMALWA cells after 96 hrs by trypan blue exclusion assay; assay type: functional, cell-based; settings: NAMALVA; outline: as §1
A549 = experiment: Cytotoxicity against human A549 cells after 96 hrs by trypan blue exclusion assay; assay type: functional, cell-based; settings: A549, 96 h; outline: as §1

CC(=O)O[C@H]1C(=O)[C@@]2(C)[C@H]([C@H](OC(=O)c3ccccc3)[C@]3(O)C[C@H](OC(=O)[C@H](O)[C@@H](NC(=O)c4ccccc4)c4ccccc4)C(C)=C1C3(C)C)[C@]1(OC(C)=O)CO[C@@H]1C[C@@H]2O [PACLITAXEL]
IC50 [1]: 4 nM | IC50 [2]: 750 nM

COc1ccc(CS(=O)(=O)/C=C/c2cc(OC)c(OC)c(OC)c2)cc1N
IC50 (DU-145): 3000 nM | IC50 (K562): 250 nM

COc1ccc(CS(=O)(=O)/C=C/c2c(OC)cc(OC)cc2OC)c(N)c1
IC50 (DU-145): 25 nM | IC50 (K562): 25 nM

COc1cc(OC)c(/C=C/S(=O)(=O)Cc2ccc(OC)c(N[C@@H](C)C(=O)O)c2)c(OC)c1
IC50 (DU-145): 25 nM | IC50 (K562): 15 nM

COc1cc(OC)c(/C=C/SCc2ccc(OC)c(N)c2)c(OC)c1
IC50 (DU-145): 50 nM | IC50 (K562): 30 nM

COc1ccc(/C=C/S(=O)(=O)Cc2ccc(OC)c(N)c2)c(OC)c1
IC50 (DU-145): 500 nM | IC50 (K562): 500 nM

COc1cc(OC)c(/C=C/S(=O)(=O)Cc2ccc(OC)c(N)c2)c(OC)c1
IC50 (DU-145): 4 nM | IC50 (HCT-116): 3 nM | IC50 (NCI-H417): 3 nM | IC50 (NCI-H187): 4 nM | IC50 (COLO 205): 5 nM | IC50 (SK-BR-3): 3 nM | IC50 (OVCAR-3): 3 nM | IC50 (NCI-H1975): 3 nM | IC50 (Raji): 2 nM | IC50 [3]: 3 nM | IC50 (SW480): 5 nM | IC50 (HCT-15): 3 nM | IC50 [4]: 3 nM | IC50 (Daudi): 3 nM | IC50 [1]: 4 nM | IC50 (AGS): 3 nM | IC50 [5]: 3 nM | IC50 (MOLT-4): 4 nM | IC50 (PC-3): 6 nM | IC50 (U-266): 3 nM | IC50 (LP-1): 3 nM | IC50 (BT-474): 2 nM | IC50 (DLD-1): 5 nM | IC50 [6]: 3 nM | IC50 (CCRF-CEM): 10 nM | IC50 (MCF7): 1 nM | IC50 (T47D): 3 nM | IC50 [7]: 3 nM | IC50 [8]: 3 nM | IC50 [9]: 2 nM | IC50 (NCI-H157): 4 nM | IC50 2008: 3 nM | IC50 [10]: 1 nM | IC50 (CEM/C2): 10 nM | IC50 (OPM-2): 3 nM | IC50 (MIA PaCa-2): 3 nM | IC50 (BT-20): 30 nM | IC50 (K562): 2.5 nM | IC50 [11]: 5 nM | IC50 [2]: 4 nM | IC50 (A549): 3 nM

COc1cc(OC)c(/C=C/S(=O)(=O)Cc2ccc(OC)c(NC(F)(F)C(=O)O)c2)c(OC)c1
IC50 (DU-145): 150 nM | IC50 (K562): 150 nM

COc1ccc(CS(=O)(=O)/C=C/c2c(OC)cccc2OC)cc1N
IC50 (DU-145): 50 nM | IC50 (K562): 50 nM

COc1ccc(/C=C/S(=O)(=O)Cc2ccc(OC)c(N)c2)cc1
IC50 (DU-145): 2500 nM | IC50 (K562): 2500 nM

COc1ccc(CS(=O)(=O)/C=C/c2c(F)cc(F)cc2F)cc1N
IC50 (DU-145): 2000 nM | IC50 (K562): 800 nM

COC(=O)C(Nc1cc(CS(=O)(=O)/C=C/c2c(OC)cc(OC)cc2OC)ccc1OC)c1ccc(Cl)cc1 (stereo unspecified)
IC50 (DU-145): 400 nM | IC50 (K562): 200 nM

COc1cc(OC)c(/C=C/S(=O)(=O)Cc2ccc(OC)c(NC(C(=O)O)c3ccc(Cl)cc3)c2)c(OC)c1 (stereo unspecified)
IC50 (DU-145): 400 nM | IC50 (K562): 250 nM

COC(=O)C(Nc1cc(CS(=O)(=O)/C=C/c2c(OC)cc(OC)cc2OC)ccc1OC)c1ccc(F)cc1 (stereo unspecified)
IC50 (DU-145): 300 nM | IC50 (K562): 800 nM

COC(=O)C(Nc1cc(CS(=O)(=O)/C=C/c2c(OC)cc(OC)cc2OC)ccc1OC)C(F)(F)F (stereo unspecified)
IC50 (DU-145): 250 nM | IC50 (K562): 250 nM

COC(=O)C(Nc1cc(CS(=O)(=O)/C=C/c2c(OC)cc(OC)cc2OC)ccc1OC)c1ccc(OC)cc1 (stereo unspecified)
IC50 (DU-145): 250 nM | IC50 (K562): 150 nM
